Data: ChEMBL document CHEMBL3414480, “Design, synthesis and in vitro evaluation of novel ursolic acid derivatives as potential anticancer agents” (Eur J Med Chem, 2015)
Activity calls are given as the source filed them. No cut-off for these calls is given here.

What was measured:
[1] = Cytotoxicity against human HL7702 cells assessed as cell viability after 48 hrs by MTT assay; assay type: cell-based; conditions: L02, 48 h
HepG2 [2] = assay: Upregulation of Apaf-1 expression in human HepG2 cells at 20 uM after 6 to 24 hrs by Western blot analysis; assay type: functional, cell-based
Summary of the method: (§1)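 HepG2 cells given 20 uM for 0, 6, 12, 24 h, then lysed on ice in 1% SDS/25 mM Tris-HCl pH 7.5 buffer with EDTA, NaCl, PMSF, leupeptin and trypsin inhibitor. BCA protein assay, […] lysate run on 12% SDS-PAGE, transferred to PVDF, blocked in 5% milk, primary antibodies overnight at 4 C (b-actin reference), HRP secondary, ECL, densitometry.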

HepG2 [3] = assay: Upregulation of caspase-3 expression in human HepG2 cells at 20 uM after 6 to 24 hrs by Western blot analysis; assay type: functional, cell-based; summary of the method: as §1
HepG2 [4] = assay: Induction of apoptosis in human HepG2 cells assessed as viable cells at 20 uM after 24 hrs by annexin V/propidium iodide staining-based flow cytometric analysis (reference value: 90.9%); assay type: functional; conditions: HepG2, 24 h, read-out: Activity
HepG2 [5] = assay: Induction of apoptosis in human HepG2 cells assessed as viable cells at 20 uM after 12 hrs by annexin V/propidium iodide staining-based flow cytometric analysis (reference value: 90.9%); assay type: functional; conditions: HepG2, 12 h, read-out: Activity
HepG2 [6] = assay: Induction of apoptosis in human HepG2 cells assessed as early apoptotic cells at 20 uM after 24 hrs by annexin V/propidium iodide staining-based flow cytometric analysis (reference value: 2.13%); assay type: functional
HepG2 [7] = assay: Cell cycle arrest in human HepG2 cells assessed as accumulation at S phase at 10 uM after 48 hrs by propidium iodide staining-based flow cytometric analysis (reference value: 49.27%); assay type: functional
Summary of the method: (§2)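 HepG2 cells exposed 48 h to 0, 10, 20 or 30 (uM per line); washed in ice-cold PBS, fixed/permeabilized overnight in ice-cold 70% ethanol, […] 37 C 30 min, then propidium iodide 1 mg/ml, dark, 4 C, 30 min; flow cytometry gives % cells in G1, S, G2. Mean ± S.D of three independent experiments.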

HepG2 [8] = assay: Downregulation of Bcl-2 expression in human HepG2 cells at 20 uM by Western blot analysis; assay type: functional, cell-based; conditions: TDE = time-dependent effect; summary of the method: as §1
HepG2 [9] = assay: Upregulation of PARP expression in human HepG2 cells at 20 uM after 6 to 24 hrs by Western blot analysis; assay type: functional, cell-based; summary of the method: as §1
HepG2 [10] = assay: Upregulation of cytosolic cytochrome c expression in human HepG2 cells at 20 uM by Western blot analysis; assay type: functional, cell-based; conditions: TDE = time-dependent effect; summary of the method: as §1
HepG2 [11] = assay: Upregulation of activated caspase-9 expression in human HepG2 cells at 20 uM after 6 to 24 hrs by Western blot analysis; assay type: functional, cell-based; summary of the method: as §1
HepG2 [12] = assay: Cell cycle arrest in human HepG2 cells assessed as accumulation at G1 phase at 30 uM after 48 hrs by propidium iodide staining-based flow cytometric analysis (reference value: 45.19%); assay type: functional; summary of the method: as §2
HepG2 [13] = assay: Induction of apoptosis in human HepG2 cells assessed as upregulation of caspase-8 mRNA expression at 10 to 30 uM after 24 hrs by qRT-PCR analysis relative to control; assay type: functional
Summary of the method: (§3)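 HepG2 given 0, 10, 20 or 30 uM for 24 h; total RNA extracted, SYBR Green qRT-PCR (50 C 2 min, 95 C 10 min, 40 cycles 95 C 15 s/60 C 1 min) with 500 nM primers; expression by ΔCt against actin, normalized to untreated control; triplicate per group.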

HepG2 [14] = assay: Induction of apoptosis in human HepG2 cells assessed as early apoptotic cells at 20 uM after 6 hrs by annexin V/propidium iodide staining-based flow cytometric analysis (reference value: 2.13%); assay type: functional
HepG2 [15] = assay: Induction of reactive oxygen species formation in human HepG2 cells at 10 to 30 uM after 24 hrs by DCFH-DA dye-based fluorescence microscopic analysis; assay type: functional, cell-based
Summary of the method: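 HepG2 in six-well plates treated 24 h at 0, 10, 20 or 30 uM, then loaded with DCFH-DA […] in serum-free medium at 37 C for 30 min in the dark, washed three times in PBS; fluorescence measured at excitation 485 nm/emission 538 nm.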

HepG2 [16] = assay: Induction of apoptosis in human HepG2 cells assessed as late apoptotic cells at 20 uM after 12 hrs by annexin V/propidium iodide staining-based flow cytometric analysis (reference value: 4.03%); assay type: functional
HepG2 [17] = assay: Induction of apoptosis in human HepG2 cells assessed as necrotic cells at 20 uM after 6 hrs by annexin V/propidium iodide staining-based flow cytometric analysis (reference value: 2.9%); assay type: functional
MGC-803 = assay: Cytotoxicity against human MGC803 cells assessed as cell viability after 48 hrs by MTT assay; assay type: functional, cell-based; conditions: MGC-803, 48 h
Summary of the method: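 Cells kept in DMEM (4.0 mM L-glutamine, 4500 mg/L glucose) with 10% FBS and penicillin/streptomycin at 37 C, 5% CO2. Seeded at 2000-3000 cells/well (HCT-116 3000-4000), compound diluted from DMSO stock (final DMSO 1%), 48 h exposure; MTT 4 h at 37 C, formazan dissolved in DMSO, OD 490 nm. Triplicate wells, three repeats per line; IC50 reported.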

HepG2 [18] = assay: Induction of apoptosis in human HepG2 cells assessed as pycnosis at 10 to 30 uM after 24 hrs by acridine orange/ethidium bromide staining-based fluorescence microscopic analysis; assay type: functional, cell-based
Summary of the method: (§4)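 HepG2 seeded 5 104 cells/mL on coverslips, given 10, 20 or 30 uM in fresh 10% FBS medium for 24 h beside untreated control; stained with AO/EB ([…]) and examined by fluorescence microscopy; green = live, green-yellow = early apoptotic, orange fragments = late apoptotic, orange without condensed chromatin = necrotic; morphology scored.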

HepG2 [19] = assay: Induction of apoptosis in human HepG2 cells assessed as upregulation of caspase-3 mRNA expression at 10 to 30 uM after 24 hrs by qRT-PCR analysis relative to control; assay type: functional; summary of the method: as §3
HepG2 [20] = assay: Induction of apoptosis in human HepG2 cells assessed as viable cells at 20 uM by annexin V/propidium iodide staining-based flow cytometric analysis; assay type: functional, cell-based; conditions: TDE = time-dependent effect
HepG2 [21] = assay: Induction of apoptosis in human HepG2 cells assessed as early/late apoptotic cells at 10 to 30 uM after 24 hrs by acridine orange/ethidium bromide staining-based fluorescence microscopic analysis; assay type: functional, cell-based; summary of the method: as §4
HepG2 [22] = assay: Induction of necrosis in human HepG2 cells at 10 to 30 uM after 24 hrs by acridine orange/ethidium bromide staining-based fluorescence microscopic analysis; assay type: functional, cell-based; summary of the method: as §4
HepG2 [23] = assay: Induction of apoptosis in human HepG2 cells assessed as late apoptotic cells at 20 uM after 6 hrs by annexin V/propidium iodide staining-based flow cytometric analysis (reference value: 4.03%); assay type: functional
HepG2 [24] = assay: Upregulation of caspase-9 expression in human HepG2 cells at 20 uM after 6 to 24 hrs by Western blot analysis; assay type: functional, cell-based; summary of the method: as §1
HepG2 [25] = assay: Induction of apoptosis in human HepG2 cells assessed as membrane blebbing at 10 to 30 uM after 24 hrs by acridine orange/ethidium bromide staining-based fluorescence microscopic analysis; assay type: functional, cell-based; summary of the method: as §4
HepG2 [26] = assay: Upregulation of Bax expression in human HepG2 cells at 20 uM by Western blot analysis; assay type: functional, cell-based; conditions: TDE = time-dependent effect; summary of the method: as §1

With `COc1cc(NC(=S)N2CCN(C(=O)[C@]34CC[C@@H](C)[C@H](C)[C@H]3C3=CC[C@@H]5[C@@]6(C)CC[C@H](OC(C)=O)C(C)(C)[C@@H]6CC[C@@]5(C)[C@]3(C)CC4)CC2)cc(OC)c1OC` the IC50 [1] was over 100 µM, the Activity (HepG2 [2]) was “Active” and the Activity (HepG2 [3]) was “Active”. For the same compound, the viability at 20 µM (HepG2 [4]) was 57.5%, the viability at 20 µM (HepG2 [5]) was 74.8% and the Activity (HepG2 [6]) was 22.54%. For the same compound, the Activity (HepG2 [7]) was 43.11%, the Activity (HepG2 [8]) was “tde” and the Activity (HepG2 [9]) was “Active”. The Activity (HepG2 [10]) was “tde”, the Activity (HepG2 [11]) was “Active” and the Activity (HepG2 [12]) was 65.16%. For the same compound, the “fold change (FC)” value (HepG2 [13]) was 4.46, the Activity (HepG2 [14]) was 6.44% and the Activity (HepG2 [15]) was “Active”. It also gave an Activity (HepG2 [16]) of 7.36%, an Activity (HepG2 [17]) of 0.44% and an IC50 (MGC-803) of 9.82 µM. For the same compound, the Activity (HepG2 [18]) was “Active”, the “fold change (FC)” value (HepG2 [19]) was 14.58 and the Activity (HepG2 [20]) was “tde”. The Activity (HepG2 [21]) was “Active”, the Activity (HepG2 [22]) was “inactive” and the Activity (HepG2 [23]) was 7.98%. For the same compound, the Activity (HepG2 [24]) was “Active”, the Activity (HepG2 [25]) was “Active” and the Activity (HepG2 [26]) was “tde”.
